STAT1 act: STAT1 signaling activation; AID 932; NIH 3T3 STAT1-luciferase reporter, IFN-gamma, luminescence; 100% = IFN-gamma alone, no compound; activation (% of control), % at 5.5 µM; actives 2.6% (n = 200,000);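 active = activation above the screen-wide mean activation plus 3 SD, cut at about 130% in these data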;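 also: raw ratio to IFN-gamma control signal so 100% means no change and 0% no light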
FLuc inhib CS: inhibits firefly luciferase, flagging false hits in luciferase inhibition screens | P08659 | ATPLite firefly luciferase biochemical luminescence, 10 min | inhibition, % at 10 µM | actives 1.5% (n = 200,000) | AID 1006;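 active = inhibition above about 50% when tested at 10 µM, limit read from the data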
Target sequence (P08659 whole entry, looked up): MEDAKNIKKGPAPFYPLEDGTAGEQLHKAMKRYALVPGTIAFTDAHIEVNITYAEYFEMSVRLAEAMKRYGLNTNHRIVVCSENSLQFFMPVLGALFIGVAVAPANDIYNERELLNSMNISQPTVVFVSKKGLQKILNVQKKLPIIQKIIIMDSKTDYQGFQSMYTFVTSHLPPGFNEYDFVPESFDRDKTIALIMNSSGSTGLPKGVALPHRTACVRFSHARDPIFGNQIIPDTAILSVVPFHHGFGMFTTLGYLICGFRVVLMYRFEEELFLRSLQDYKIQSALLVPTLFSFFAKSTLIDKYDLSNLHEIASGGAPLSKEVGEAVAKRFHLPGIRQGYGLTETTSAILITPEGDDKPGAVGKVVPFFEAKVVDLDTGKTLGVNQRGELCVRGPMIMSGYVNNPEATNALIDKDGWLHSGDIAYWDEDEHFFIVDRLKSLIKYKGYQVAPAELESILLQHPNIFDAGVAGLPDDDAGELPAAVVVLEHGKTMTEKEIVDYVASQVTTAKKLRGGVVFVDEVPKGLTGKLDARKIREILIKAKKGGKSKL
STAT3 act: increases IL-6 driven STAT3 reporter signal; U3A cells, IL-6 STAT3-luciferase reporter, luminescence; 100% = signal with IL-6 EC80 alone; activation (% of control), % at 5.6 µM; actives 0.91% (n = 190,000); AID 871;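 active = activation above the screen-wide mean of compound activation plus 3 SD, cut at about 130% in these data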;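 also: 0% = background luminescence of wells with medium and substrate only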
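Test system: human U3A cells carrying STAT3-luciferase construct; control set: IL-6-only wells as 100% reference; timing: compound pre-incubation 1 h before IL-6, then 6 h stimulation at 37 °C; also added: IL-6 stimulus at 33 ng/mL final; evaluation: % activation versus median of IL-6-stimulated wells; detection: reporter luminescence signal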
STAT1 blocker: reduces IFN-gamma driven STAT1 reporter signal; NIH 3T3 STAT1-luciferase reporter, luminescence; inhibition, % at 5.5 µM; actives 0.35% (n = 200,000);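 active = inhibition above a set limit, the mean inhibition across all tested compounds plus 3 SD, cut at about 34% in these data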;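 also: 0% = IFN-gamma with DMSO and 100% = IFN-gamma with 300 µM nifuroxazide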
FLuc stim CS: firefly luciferase counter-screen for stimulation assays | P08659 | ATPlite luciferase biochemical, luminescence, 10 min; 0 = ATP-free wells, 1 = DMSO control | activation factor at 10 µM | 200,000 tested, under 10 active | AID 1027;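 active = luciferase activation factor, scaled between plate controls, of at least 2 with compound at 10 µM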
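Material: Luciferase/luciferin reagent mix | Doses: Test compounds dosed from 2 mM stocks in 100% DMSO | Timing: 10 min incubation after luciferase reagent addition, room temperature | Measured by: Luminescence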
STAT3 inh: inhibitors of IL-6 induced STAT3 signaling. U3A cells, IL-6 STAT3-luciferase reporter, luminescence; host cell line lacks STAT1. inhibition, % at 5.5 µM. actives 0.89% (n = 190,000);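 active = inhibition above the mean inhibition across all screened compounds plus 3 SD, cut at about 44% in these data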;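 also: 0% = DMSO only wells and 100% = 100 µM nifuroxazide control wells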
Numbers without * were called inactive; · = no result given. Hits are enriched below; roughly 4.9% of the tested compounds scored in any of these assays.

SMILES | STAT1 act | FLuc inhib CS | STAT3 act | STAT1 blocker | FLuc stim CS | STAT3 inh
CC(C)c1cccc(C(C)C)c1NC(=O)Cn1c(=O)cnc2ccccc21 | 92.9 | -2.1 | 100.4 | 8.0 | 1 | -3.0
Cc1cc(OC(=O)c2ccccc2Cl)cc(=O)n1C | 68.9 | -5.2 | 91.2 | 34.9* | 1.1 | 15.7
CCOC(=O)c1c(NC(=O)COC(=O)c2ccccn2)sc2c1CCC2 | 96.4 | -10.5 | 95.7 | 4.0 | 1.1 | 4.4
Brc1ccc(-c2noc(C3CCCCC3)n2)cc1 | 127.8 | 6.8 | 94.5 | -33.4 | 0.9 | 11.6
Cc1ccc(/C=C/C(=O)O)cc1S(=O)(=O)N(CCO)CCO | 94.4 | 1.7 | 87.2 | 6.2 | 1 | 18.1
O=C(/C=C/c1ccco1)Nc1ccc2c(c1)OCO2 | 127.4 | 65.9* | 91.7 | -29.6 | 0.3 | 12.5
O=C1c2ccccc2C(=O)c2cc(NC(=O)C3CC3)ccc21 | 130.3* | 21.7 | 102.0 | -34.0 | 0.8 | -3.5
Cc1cccc(C(=O)N2CCC(Cc3ccccc3)CC2)c1[N+](=O)[O-] | 100.6 | -6.8 | 111.9 | -0.7 | 1.1 | -17.1
N#Cc1c(C(F)(F)F)cc(-c2cccc(Cl)c2)[nH]c1=O | 95.1 | -3.0 | 109.8 | 5.5 | 1 | -6.0
Clc1ccc(-c2ccc(SCc3ccccn3)nn2)cc1 | 144.8* | 2.5 | 97.0 | -49.7 | 1 | 7.2
Cc1nn(-c2ccccc2)c(Cl)c1/C=N/NC(=O)OC(C)(C)C | 139.3* | 9.6 | 104.8 | -43.3 | 0.9 | -6.1
O=C(/C=C/c1ccc(Cl)c(Cl)c1)NC1=NCCS1 | 134.4* | 3.2 | 101.3 | -37.1 | 1 | 4.2
O=C(CCCc1ccccc1)NCCC1=CCCCC1 | 135.5* | -2.9 | 113.9 | -41.0 | 1 | -3.9
CC(C)COC(=O)c1ccc(NC(=O)C2C3CCC(C3)C2C(=O)O)cc1 (stereo not given) | 143.0* | 0.5 | 122.3 | -47.0 | 1 | -21.2
O=C(Cn1c(=O)c(=O)n(Cc2ccccc2)c2ccc(Cl)cc21)NCC1CCCO1 (stereo not given) | 100.2 | -4.2 | 96.3 | 0.4 | 1 | 5.2
CN(C)CCNC(=O)/C=N/O | 92.1 | -3.5 | 86.5 | 8.7 | 1 | 11.5
Cc1cc(C)nc(NC(=O)C2c3ccccc3Oc3ccccc32)n1 | 98.1 | -5.1 | 96.5 | 0.2 | 1.1 | 6.4
COc1ccc2nc(NC(=O)CSc3nnc(-c4ccoc4C)n3C)sc2c1 | 130.3* | 59.9* | 88.8 | -33.2 | 0.4 | 16.9
c1ccc(CSc2ccc(-c3ccccn3)nn2)nc1 | 133.1* | 15.5 | 105.5 | -35.3 | 0.8 | -1.5
Cc1c(C(=O)NCCCN2CCOCC2)oc2c1C1(CCC2)SCCS1 | 108.8 | -2.7 | 104.5 | -10.0 | 1 | -1.3
N/C(=N\OC(=O)CC1CCCCC1)c1ccccn1 | 127.9 | 81.4* | 115.3 | -31.2 | 0.2 | -13.8
CCC(=O)NC(Nc1c(C)n(C)n(-c2ccccc2)c1=O)C(Cl)(Cl)Cl (stereo not given) | 102.8 | -5.3 | 96.6 | -4.1 | 1.1 | 10.6
CCOC(=O)Nc1cc(C)ccc1OC | 94.3 | -4.8 | 97.8 | 6.1 | 1 | 6.3
Cc1ccc(-n2nc3cc(C)c(N)cc3n2)cc1 | 106.9 | 81.4* | 78.3 | -7.4 | 0.2 | 27.8
CCc1ccc(OCC(=O)N/N=C(\C)c2ccc(OC(F)F)cc2)cc1 | 99.8 | 2.3 | 91.5 | 0.3 | 1 | 12.1
SMILES | STAT1 act | FLuc inhib CS | STAT3 act | STAT1 blocker | FLuc stim CS | STAT3 inh
O=C(N/N=C1\CCc2ccccc21)c1ccncc1 | 129.7* | 13.0 | 104.7 | -33.9 | 0.9 | -5.5
COc1ccc(C2CC(c3ccccc3)=NN2C(=O)COC(=O)c2cc(S(=O)(=O)N3CCOCC3)ccc2F)cc1 (stereo not given) | 100.6 | -4.8 | 97.3 | -0.7 | 1 | 7.6
Cc1cc(NC(=O)/C=C/c2ccccc2Cl)n(-c2nc3ccccc3[nH]2)n1 | 102.7 | 75.6* | 95.1 | -3.0 | 0.2 | 9.1
O=C1COc2ccc(C(=O)COC(=O)CCSc3ccc(Cl)cc3)cc2N1 | 110.3 | 0.5 | 102.2 | -14.8 | 1 | 2.1
COC(c1ccccc1)c1nnc(CCC(=O)N(C)C(C2CC2)C2CC2)o1 (stereo not given) | 131.3* | -4.9 | 116.7 | -35.0 | 1 | -19.4
COC(=O)CCC(=O)Nc1sc(C)c(C)c1C(N)=O | 100.2 | 2.3 | 100.8 | -1.4 | 1 | 5.4
CC1CC(=O)C2=C(C1)Nc1ccccc1N=C2 (stereo not given) | 82.6 | -3.7 | 104.0 | 9.9 | 1 | -3.6
CCOC(=O)c1[nH]c2ccc(C)cc2c1N | 119.7 | 51.2* | 113.3 | -20.4 | 0.5 | -8.8
Cc1ccc(C)c(OCC(=O)O/N=C(\N)c2ccccn2)c1 | 134.8* | 1.6 | 112.1 | -38.7 | 1 | -11.4
O=C(CCl)Nc1cc(SCC(O)CO)cc([N+](=O)[O-])c1 (stereo not given) | 48.8 | 0.8 | 20.5 | 53.8* | 1 | 98.5*
Cc1ccc2nc(-c3ccc(NC(=O)CNC4CC4)cc3)sc2c1 | 114.5 | 17.5 | 77.9 | -15.8 | 0.8 | 29.8
CN=Cc1sc2ccccc2c1O | 101.3 | 2.7 | 102.0 | -1.4 | 1 | -1.6
Clc1cc(Sc2ccc(Br)cc2)nnc1-c1ccccc1 | 98.3 | -2.9 | 138.5* | 1.9 | 1 | -47.5
O=C(Nc1ccncc1)c1ccc(F)cc1 | 104.5 | 3.7 | 93.0 | -5.3 | 1 | 8.3
CCOC(=O)c1ccc(NC(=O)C2C3CCC(C3)C2C(=O)O)cc1 (stereo not given) | 92.9 | 2.5 | 100.5 | 7.7 | 1 | -1.0
Cc1ccc(S(=O)(=O)N2CCOCC2)cc1NC(=O)COC(=O)CNC(=O)c1ccc(C(C)(C)C)cc1 | 98.6 | 81.0* | 116.7 | 1.6 | 0.2 | -20.0
CCOc1ccc2nc(NC(=O)CS(=O)(=O)c3ccccc3)sc2c1 | 114.1 | 5.6 | 99.9 | -15.3 | 0.9 | 2.7
CCCCCC(=O)N/N=C/c1ccc(N(C)C)cc1 | 134.0* | 7.4 | 120.2 | -37.6 | 0.9 | -19.3
COc1ccc(/C=N/NC(=O)CNC(=O)COc2ccccc2)cc1 | 95.6 | 0.2 | 89.1 | 4.8 | 1 | 17.1
Clc1ccc2c(c1)[C@H]1OCC[C@H]1[C@@H](c1ccco1)N2 | 104.1 | 58.9* | 109.0 | -3.4 | 0.4 | -10.8
Nc1ccc2nc(-c3cccnc3)[nH]c2c1 | 107.6 | 11.8 | 96.4 | -8.5 | 0.9 | 4.6
CCOC(=O)Cc1csc(NC(=O)c2c(-c3ccccc3)noc2C)n1 | 99.2 | -9.0 | 96.9 | 0.8 | 1.1 | 4.4
O=C(Nc1ccc2c(c1)OCO2)c1cccs1 | 121.9 | 36.0 | 112.4 | -28.4 | 0.6 | -10.9
